Active and inactive are the calls of the source. The calls are words filed in the database; no cut-off is given here.
What was measured:
Rattus norvegicus [1] = species on record: Rattus norvegicus; assay: animal or person; settings: Sprague-Dawley, Plasma, po, 6 h, read-out: Inhibition
Rattus norvegicus [2] = assay: Ex vivo inhibition of DPP4 in Sprague-Dawley rat plasma at 0.3 mg/kg, po after 9 hrs; format: functional
Procedure, shortened: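 Male Sprague–Dawley rats, 6–7 weeks old, fasted at least 8 h, then given a single oral dose of 0.3 mg/kg in 0.5% methyl cellulose. Jugular vein blood was drawn before dosing and at 0.25–9 h after. Plasma was mixed with Gly-Pro-AMC (added as a 60 µM solution). The initial rate over the first 15 min was read at 37 °C (ex 355/em 460 nm). Inhibition is expressed as % of basal activity.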

Dipeptidyl peptidase 8 = Dipeptidyl peptidase 8 (Homo sapiens, UniProt Q6V1X1); assay: Inhibition of human DPP8
Dipeptidyl peptidase 8, sequence (Q6V1X1 whole entry): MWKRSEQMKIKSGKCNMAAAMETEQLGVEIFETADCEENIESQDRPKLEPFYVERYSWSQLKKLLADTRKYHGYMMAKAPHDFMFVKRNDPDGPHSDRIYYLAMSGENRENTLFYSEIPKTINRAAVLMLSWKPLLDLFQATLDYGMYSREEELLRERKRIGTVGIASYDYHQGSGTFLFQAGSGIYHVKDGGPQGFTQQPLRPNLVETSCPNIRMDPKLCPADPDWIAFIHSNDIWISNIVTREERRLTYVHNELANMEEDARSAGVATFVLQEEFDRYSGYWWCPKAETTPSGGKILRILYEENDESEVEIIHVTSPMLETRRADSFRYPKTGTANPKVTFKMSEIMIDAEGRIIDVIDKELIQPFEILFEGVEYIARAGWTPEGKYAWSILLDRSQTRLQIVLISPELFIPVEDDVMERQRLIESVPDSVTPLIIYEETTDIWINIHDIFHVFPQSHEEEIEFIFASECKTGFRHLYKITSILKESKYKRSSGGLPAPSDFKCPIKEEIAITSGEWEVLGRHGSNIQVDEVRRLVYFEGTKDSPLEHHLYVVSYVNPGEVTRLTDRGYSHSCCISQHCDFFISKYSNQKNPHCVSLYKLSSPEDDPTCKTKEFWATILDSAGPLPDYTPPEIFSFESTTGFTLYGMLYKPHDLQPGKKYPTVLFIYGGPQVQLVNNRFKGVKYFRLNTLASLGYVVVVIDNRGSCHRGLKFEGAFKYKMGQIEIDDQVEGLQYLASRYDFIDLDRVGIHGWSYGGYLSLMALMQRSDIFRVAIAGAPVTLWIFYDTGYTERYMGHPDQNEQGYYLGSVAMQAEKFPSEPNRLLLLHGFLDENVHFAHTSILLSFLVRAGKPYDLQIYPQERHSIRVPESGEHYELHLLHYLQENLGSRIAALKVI

Rattus norvegicus [3] = assay: Reduction of glucose level in Sprague-Dawley rat plasma at 1 mg/kg, po after 7 hrs by multiple glucose tolerance test; format: functional, organism-based; set-up: dose 1 mg/kg
Procedure, shortened: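 Male SD rats (364–473 g), fasted at least 20 h, were dosed orally at −0.5 h with 1 mg/kg or with vehicle (0.5% methyl cellulose). Oral glucose, 1 g/kg, was given at 0 and 6 h. Tail vein plasma was taken at −0.08 to 8 h, stored at −80 °C, and assayed by glucose oxidase-peroxidase. Results are mean ± SEM (n = 7), compared with vehicle by Student's t test.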

Compound | inhibition in vivo at 0.3 mg/kg (Rattus norvegicus [1]) [%] | further results
CC[C@@H]1N[C@H](C(=O)N2CCC[C@H]2C#N)C[C@@H]1C(=O)N(C)C | 45 | 
CCN(CC#N)C(=O)[C@@H]1C[C@H](C(=O)N2CCCCC2)[C@H](C)N1 | 60 | 
C=CCN(CC#N)C(=O)[C@@H]1C[C@H](C(=O)N(C)C)[C@H](C)N1 | 19 | 
C[C@@H]1N[C@H](C(=O)N2CCC[C@H]2C#N)C[C@@H]1C(=O)N(C)C | 89 | inhibition in vivo at 0.3 mg/kg (Rattus norvegicus [2]): 83%
C[C@@H]1N[C@H](C(=O)N2CCC[C@H]2C#N)C[C@@H]1CC(=O)N(C)C | 40 | 
C#CCN(CC#N)C(=O)[C@@H]1C[C@H](C(=O)N(C)C)[C@H](C)N1 | 18 | 
C[C@@H]1N[C@H](C(=O)N(CC#N)C2CC2)C[C@@H]1C(=O)N(C)C | 29 | 
CCN(CC#N)C(=O)[C@@H]1C[C@H](C(=O)N2CCCC2)[C@H](C)N1 | 53 | 
CCN(CC#N)C(=O)[C@@H]1C[C@H](C(=O)N(C)C)[C@H](C)N1 | 73 | inhibition in vivo at 0.3 mg/kg (Rattus norvegicus [2]): 62%; IC50 (Dipeptidyl peptidase 8): > 100 µM; Activity (Rattus norvegicus [3]): Active
C[C@@H]1N[C@H](C(=O)N(C)CC#N)C[C@@H]1C(=O)N(C)C | 55 | IC50 (Dipeptidyl peptidase 8): > 100 µM
CCN(CC#N)C(=O)[C@@H]1C[C@H](C(=O)N2CCOCC2)[C@H](C)N1 | 65 | 
CCN(CC#N)C(=O)[C@@H]1C[C@H](C(=O)NCc2ccccc2)[C@H](C)N1 | 31 | 
CCN(CC#N)C(=O)[C@@H]1C[C@H](C(=O)N2Cc3ccccc3C2)[C@H](C)N1 | 64 | 
